SMILES strings stand for the structures. Active and inactive are the calls of the source. The rule behind the calls is not given here.

Usually inhibition stands for the relative decrease from the control value, in per cent. Usually CC50 stands for the concentration at which the toxic effect on the cells reaches its halfway point. In general, EC50 refers to the concentration at which the effect is half-maximal. What is called ΔTm is the change in melting temperature against a reference sample.

In series [1] the target is T1, Arginase-1 (Homo sapiens) (UniProt P05089).
T1 sequence (whole entry): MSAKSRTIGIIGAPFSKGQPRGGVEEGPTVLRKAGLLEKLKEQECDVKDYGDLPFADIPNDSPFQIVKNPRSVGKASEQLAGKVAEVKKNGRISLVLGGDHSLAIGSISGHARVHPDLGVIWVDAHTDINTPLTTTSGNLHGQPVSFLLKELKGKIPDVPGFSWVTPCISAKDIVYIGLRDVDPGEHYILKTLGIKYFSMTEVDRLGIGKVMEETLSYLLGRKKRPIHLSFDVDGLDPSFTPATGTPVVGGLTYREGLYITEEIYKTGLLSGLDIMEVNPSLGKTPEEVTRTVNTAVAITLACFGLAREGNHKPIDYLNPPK
As to the kind of experiment: Inhibition of human Arg1 at 200 uM using thio-arginine substrate incubated for 30 mins by Ellman's reagent based assay.

Series [2] in a line: Cytotoxicity in MDCK cells assessed as reduction in cell viability incubated for 12 hrs by MTT assay. The series is classed as cell-based, Canis lupus familiaris. The settings on record: dog. In general terms: Tetrazolium dyes change colour on reduction, which living cells bring about.
Series [3] has as its target Macrophage metalloelastase (Homo sapiens) (UniProt P39900). As to the kind of experiment: Inhibition of human recombinant MMP12 at 200 uM incubated for 15 mins using OmniMMP fluorogenic substrate by fluorescence based assay.
The target in series [4] is Polymerase acidic protein (Influenza A virus (A/Puerto Rico/8/1934(H1N1)), UniProt P03433). Nature of the series: Inhibition of Influenza A virus RNA-dependent RNA polymerase PA N-terminal endonuclease using [6-FAM]AATCGCAGGCAGCACTC[TAM] substrate and measured over 45 mins by fluorescence based assay.
Series [5] in a line: Cytotoxicity in mouse NIH/3T3 cells assessed as reduction in cell viability incubated for 12 hrs by MTT assay. The series is classed as cell-based, NIH3T3.
Series [6] can be described thus: Antiviral activity against Influenza A virus (A/California/04/2009(H1N1)) ATCC VR-1737 infected in MDCK cells assessed as reduction in virus-induced cytopathic effect incubated for 48 hrs by Cell-titer-Glo luminescence assay. The series is classed as functional, cell-based. Conditions: ATCC VR-1737, MDCK. The method in brief:
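MDCK cells at 80% confluence were exposed to virus plus a range of inhibitor concentrations for 48 h at 37 °C, 5% CO2. CPE and cell viability were then read by CellTiter-Glo luminescence.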
On the technique in general: Damage to the host cells serves as the signal in cytopathic effect assays.

The target in series [7] is Methionine aminopeptidase 2 (Homo sapiens) (UniProt P50579). As to the kind of experiment: Inhibition of recombinant human MetAP2 at 200 uM using Met-AMC as fluorogenic substrate by fluorescence assay.
Chain of Methionine aminopeptidase 2 (Homo sapiens) (P50579 2-478 limits assumed): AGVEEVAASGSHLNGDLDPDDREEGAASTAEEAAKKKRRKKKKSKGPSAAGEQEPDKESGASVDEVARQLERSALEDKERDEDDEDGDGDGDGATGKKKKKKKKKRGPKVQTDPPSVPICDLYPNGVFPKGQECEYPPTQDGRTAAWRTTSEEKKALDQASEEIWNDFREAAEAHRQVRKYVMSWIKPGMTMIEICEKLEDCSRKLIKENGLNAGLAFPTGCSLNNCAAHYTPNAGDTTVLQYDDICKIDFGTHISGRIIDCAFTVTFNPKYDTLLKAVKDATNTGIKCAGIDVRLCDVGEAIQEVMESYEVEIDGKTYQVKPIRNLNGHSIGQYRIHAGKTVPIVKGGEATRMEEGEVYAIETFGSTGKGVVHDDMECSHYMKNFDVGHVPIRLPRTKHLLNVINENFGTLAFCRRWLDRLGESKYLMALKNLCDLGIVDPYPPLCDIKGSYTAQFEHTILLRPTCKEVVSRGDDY
Series [8] deals with Polymerase acidic protein (Influenza A virus (A/Puerto Rico/8/1934(H1N1))) (UniProt P03433).
Series [9] can be described thus: Selectivity index, ratio of CC50 for cytotoxicity in mouse NIH/3T3 cells assessed as reduction in cell viability incubated for 12 hrs by MTT assay to EC50 for antiviral activity against Influenza A virus (A/California/04/2009(H1N1)) ATCC VR-1737 infected in MDCK cells assessed as reduction in virus-induced cytopathic effect incubated for 48 hrs by Cell-titer-Glo luminescence assay. The series is classed as toxicity, cell-based. The settings on record: read-out: Ratio CC50/EC50.

Series [10] in a line: Selectivity index, ratio of CC50 for cytotoxicity in MDCK cells assessed as reduction in cell viability incubated for 12 hrs by MTT assay to EC50 for antiviral activity against Influenza A virus (A/California/04/2009(H1N1)) ATCC VR-1737 infected in MDCK cells assessed as reduction in virus-induced cytopathic effect incubated for 48 hrs by Cell-titer-Glo luminescence assay. The series is classed as toxicity, cell-based. Conditions: dog, read-out: Ratio CC50/EC50.

For series [11], the target named is Carbonic anhydrase 2 (Homo sapiens) (UniProt P00918). As to the kind of experiment: Inhibition of recombinant human CA2 expressed in Escherichia coli BL21 at 200 uM incubated for 15 mins using p-Nitrophenyl acetate substrate.

Chain of Macrophage metalloelastase (Homo sapiens) (P39900 106-470 limits assumed): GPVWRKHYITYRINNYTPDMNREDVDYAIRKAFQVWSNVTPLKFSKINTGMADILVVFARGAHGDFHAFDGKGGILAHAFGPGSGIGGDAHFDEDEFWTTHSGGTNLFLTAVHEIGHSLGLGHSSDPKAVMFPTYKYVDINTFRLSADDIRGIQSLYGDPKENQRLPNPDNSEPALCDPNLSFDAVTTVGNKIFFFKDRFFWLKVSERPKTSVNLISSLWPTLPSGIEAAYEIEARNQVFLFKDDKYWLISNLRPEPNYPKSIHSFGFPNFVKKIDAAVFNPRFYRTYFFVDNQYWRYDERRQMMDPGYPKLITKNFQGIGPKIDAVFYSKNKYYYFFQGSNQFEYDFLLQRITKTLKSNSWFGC

In the case of `O=C(O)c1[nH]c(-c2ccc(-c3nnn[nH]3)cc2C(F)(F)F)cc(=O)c1O`, the inhibition result in [1], in series [3], in series [7] and in [11] was “inactive” each time. The CC50 at 12 h in [2] and in series [5] was over 800000 nM each time. Moreover, the figures for the IC50 in series [4] (read-out: IC50) and in [4] (read-out: pIC50 (converted)) were 47 nM and 0.0501 nM, respectively. Further, in [6], the concentration giving a half-maximal response (EC50) was determined as 11500 nM. Further, the thermal shift (ΔTm) in series [8] was found to be 17.8 °C. In addition, the selectivity ratio at 12 h in series [9] and in series [10] was 35 to 75 each time.
In the case of `CC(C)c1cccc(-c2cc(=O)c(O)c(C(=O)O)[nH]2)c1`, the IC50 in series [4] (read-out: IC50) was 6.3 nM. Also, the ΔTm in series [8] stood at 10.1 °C.
On to `O=C(O)/C(O)=C/C(=O)C1(Cc2ccc(Cl)cc2)CCN(Cc2ccccc2)CC1`, for which the cytotoxic concentration (CC50) at 12 h in series [2] and in series [5] was over 800000 nM throughout. Further, the EC50 in series [6] is 7400 nM. Besides, the selectivity ratio at 12 h in series [9] and in series [10] was 35 to 75 in each case.
`O=C(O)c1[nH]c(-c2ccc(Oc3ccccc3)cc2)cc(=O)c1O`: the IC50 in series [4] (read-out: IC50) was found to be 25 nM. Besides, the ΔTm in series [8] worked out at 8.1 °C.
`Cc1cc(=O)c(O)c(C(=O)O)[nH]1`: the ΔTm in series [8] is 11.1 °C.
For `O=C(O)c1cccc(-c2cc(=O)c(O)c(C(=O)O)[nH]2)c1`, the IC50 in series [4] (read-out: IC50) turned out to be 2.3 nM. In addition, the ΔTm in series [8] was found to be 11.7 °C.
The like results for `O=C(O)c1[nH]c(-c2ccccc2Oc2ccccc2)cc(=O)c1O` were, in that order, 6 nM and 10.4 °C.
On to `Cc1cc(-c2nnn[nH]2)ccc1-c1cc(=O)c(O)c(C(=O)O)[nH]1`, for which the inhibition entry in [1], in series [3] and in [11] was “inactive” throughout. Moreover, the CC50 at 12 h in series [2] and in series [5] was over 800000 nM throughout. The IC50 in series [4] (read-out: IC50) was 110 nM; in series [4] (read-out: pIC50 (converted)), 0.1 nM. In addition, the EC50 in [6] was 21300 nM. Moreover, the inhibition in [7] amounted to 44%. For the same compound, the thermal shift (ΔTm) in series [8] turned out to be 16.5 °C. In addition, the selectivity ratio at 12 h in [9] and in series [10] was 35 to 75 in each case.
Turning to `O=C(O)c1ccc(-c2cc(=O)c(O)c(C(=O)O)[nH]2)cc1`, the IC50 in series [4] (read-out: IC50) and in series [4] (read-out: pIC50 (converted)) was under 2 nM throughout. Also, the ΔTm in series [8] was 11.9 °C.
With `CC(C)c1ccccc1-c1cc(=O)c(O)c(C(=O)O)[nH]1`, the IC50 in series [4] (read-out: IC50) is 3.2 nM. Further, in series [8], the ΔTm is 11.6 °C.
As for `Cc1cc(C(=O)O)ccc1-c1cc(=O)c(O)c(C(=O)O)[nH]1`, the IC50 in series [4] (read-out: IC50) was 230 nM; in [4] (read-out: pIC50 (converted)), 0.251 nM. Also, the ΔTm in series [8] amounted to 15.3 °C.
Consider `O=C(O)c1[nH]c(-c2ccccc2C(F)(F)F)cc(=O)c1O`, for which the half-maximal cytotoxic concentration (CC50) at 12 h in series [2] and in series [5] was over 800000 nM each time. In addition, the IC50 in [4] (read-out: IC50) and in [4] (read-out: pIC50 (converted)) was under 2 nM throughout. Besides, the EC50 in series [6] is 10400 nM. The thermal shift (ΔTm) in series [8] stood at 13.3 °C. The selectivity ratio at 12 h in [9] and in series [10] was 35 to 75 in each case.
As for `O=C1c2c(O)c(=O)ccn2N([C@@H]2c3ccccc3SCc3c2ccc(F)c3F)[C@@H]2COCCN12` [BALOXAVIR], the CC50 at 12 h in series [2] was 20000 nM; in series [5] it was over 800000 nM. Further, the EC50 in [6] came to 2200 nM.
In the case of `O=C(O)c1[nH]c(-c2ccccc2)cc(=O)c1O`, in [4] (read-out: IC50), the IC50 stood at 5.6 nM. In addition, the shift in melting temperature (ΔTm) in series [8] worked out at 8.5 °C.
The like results for `Cc1ccc(-c2cc(=O)c(O)c(C(=O)O)[nH]2)cc1` were, in that order, 7.2 nM and 10.3 °C.
Turning to `O=C(O)c1[nH]c(-c2cccc(Oc3ccccc3)c2)cc(=O)c1O`, in series [4] (read-out: IC50), the IC50 worked out at 14 nM. In addition, the thermal shift (ΔTm) in series [8] is 9 °C.
As to `Cc1cc(-c2noc(=O)[nH]2)ccc1-c1cc(=O)c(O)c(C(=O)O)[nH]1`, the inhibition result in series [1], in [3], in [7] and in series [11] was “inactive” each time. The IC50 in [4] (read-out: IC50) is 120 nM; in [4] (read-out: pIC50 (converted)), 0.126 nM. For the same compound, the ΔTm in [8] is 16.3 °C.
`Cc1ccccc1-c1cc(=O)c(O)c(C(=O)O)[nH]1`: the thermal shift (ΔTm) in series [8] was found to be 13.2 °C.
Consider `CSc1ccccc1-c1cc(=O)c(O)c(C(=O)O)[nH]1`, for which the IC50 in series [4] (read-out: IC50) was found to be 3.2 nM. For the same compound, in series [8], the ΔTm was 11.8 °C.
In the case of `O=C(O)c1[nH]c(-c2cccc(-c3nnn[nH]3)c2)cc(=O)c1O`, the IC50 in [4] (read-out: IC50) and in [4] (read-out: pIC50 (converted)) was under 2 nM each time. For the same compound, the ΔTm in [8] worked out at 12.9 °C.
As to `Cc1cccc(-c2cc(=O)c(O)c(C(=O)O)[nH]2)c1`, the IC50 in series [4] (read-out: IC50) was determined as 4.8 nM. Moreover, the shift in melting temperature (ΔTm) in series [8] is 10.7 °C.
`CCc1ccccc1-c1cc(=O)c(O)c(C(=O)O)[nH]1`: the IC50 in [4] (read-out: IC50) and in [4] (read-out: pIC50 (converted)) was under 2 nM in each case. Besides, in series [8], the ΔTm is 13.1 °C.
Turning to `O=C(O)c1[nH]c(-c2ccc(-c3nnn[nH]3)cc2)cc(=O)c1O`, the CC50 at 12 h in series [2] and in series [5] was over 800000 nM each time. Moreover, the IC50 in series [4] (read-out: IC50) and in series [4] (read-out: pIC50 (converted)) was under 2 nM throughout. Also, in series [6], the EC50 was found to be 7700 nM. Further, the ΔTm in series [8] stood at 14.1 °C. Besides, the selectivity ratio at 12 h in [9] and in series [10] was over 100 each time.
As to `COc1ccccc1-c1cc(=O)c(O)c(C(=O)O)[nH]1`, the IC50 in series [4] (read-out: IC50) worked out at 2.3 nM. The ΔTm in series [8] turned out to be 11.9 °C.

These data come from ChEMBL document CHEMBL4334499, “SAR Exploration of Tight-Binding Inhibitors of Influenza Virus PA Endonuclease” (J Med Chem, 2019).
